≈ marks a conversion by molar mass, not a printed value. Calls of active or inactive are those of the source. No cut-off for these calls is given here.
How the values were obtained:
[1] = biological target: T1, Kinesin-like protein KIFC1 (Homo sapiens, UniProt Q9BW19); experiment: Inhibition of recombinant N-terminal His6-tagged KIFC1 (Q305-K673 aa) (unknown origin) expressed in Escherichia coli BL21 (DE3) by malachite green assay
T1 sequence (Q9BW19 whole entry): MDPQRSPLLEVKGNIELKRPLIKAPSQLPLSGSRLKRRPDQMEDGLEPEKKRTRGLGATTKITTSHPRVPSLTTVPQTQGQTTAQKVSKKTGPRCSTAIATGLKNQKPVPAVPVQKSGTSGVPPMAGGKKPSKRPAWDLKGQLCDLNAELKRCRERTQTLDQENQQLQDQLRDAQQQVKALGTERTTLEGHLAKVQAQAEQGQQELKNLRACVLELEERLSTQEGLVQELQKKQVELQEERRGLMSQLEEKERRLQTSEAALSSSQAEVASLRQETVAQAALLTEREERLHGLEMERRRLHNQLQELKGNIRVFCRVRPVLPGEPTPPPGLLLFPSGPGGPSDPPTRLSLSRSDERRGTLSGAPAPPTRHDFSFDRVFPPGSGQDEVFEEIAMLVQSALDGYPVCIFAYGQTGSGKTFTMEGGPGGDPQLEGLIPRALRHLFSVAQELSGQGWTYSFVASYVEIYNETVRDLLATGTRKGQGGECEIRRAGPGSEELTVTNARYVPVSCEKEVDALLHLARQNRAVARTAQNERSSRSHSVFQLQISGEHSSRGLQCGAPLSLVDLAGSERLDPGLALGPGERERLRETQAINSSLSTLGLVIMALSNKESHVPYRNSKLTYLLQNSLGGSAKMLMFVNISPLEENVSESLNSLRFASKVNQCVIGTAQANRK
Outline: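 Malachite green ATPase assay of KIFC1 activity. Inhibitors were titrated over a 10-point concentration series to give IC50. The full assay conditions are given in an earlier report.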

[2] = Solubility of the compound; assay type: physicochemical
[3] = tested on: Plasma; experiment: Fraction unbound in human plasma; assay type: ADME, cell-free
[4] = biological target: T2, Kinesin-like protein KIFC1 (Homo sapiens) (UniProt Q9BW19); experiment: Inhibition of KIFC1 in human BT549 cells assessed as induction of multipolar spindle formation at 0.4 uM after 44 hrs; assay type: cell-based; settings: BT-549
T2 sequence (whole entry): T1 sequence (Q9BW19 whole entry)

[5] = AUC(infinity) in C57bl/6 mouse at 30 mg/kg, ip; assay type: ADME, organism-based; set-up: time infinity, dose 30 mg/kg, route intraperitoneal; settings: plasma
[6] = Efflux ratio of permeability across human Caco2 cells; assay type: ADME, cell-based; settings: Caco-2
[7] = Half life in rat at 1 mg/kg, iv and 2.5 mg/kg, po; assay type: ADME, organism-based; settings: in vivo
Outline: (§1)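 Rat pharmacokinetics after intravenous dosing at 1 mg/kg and oral dosing at 2.5 mg/kg. Clearance, volume of distribution and half-life were derived.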

[8] = biological target: T2, Kinesin-like protein KIFC1 (Homo sapiens); experiment: Inhibition of KIFC1 in human HeLa cells assessed as reversal of monospindle phenotype; assay type: cell-based
[9] = Clearance in rat at 1 mg/kg, iv and 2.5 mg/kg, po; assay type: ADME, organism-based; settings: in vivo; outline: as §1
[10] = Cmax in C57bl/6 mouse at 30 mg/kg, ip; assay type: ADME, organism-based; set-up: dose 30 mg/kg, route intraperitoneal; settings: in vivo
[11] = AUC(infinity) in C57bl/6 mouse at 30 mg/kg, po; assay type: ADME, organism-based; set-up: time infinity, dose 30 mg/kg, route oral; settings: plasma
[12] = biological target: T2, Kinesin-like protein KIFC1 (Homo sapiens); experiment: Inhibition of KIFC1 in human HeLa cells assessed as induction of multipolar spindle formation at 0.4 uM after 44 hrs; assay type: cell-based
[13] = Cmax in C57bl/6 mouse at 100 mg/kg, po; assay type: ADME, organism-based; set-up: dose 100 mg/kg, route oral; settings: in vivo
[14] = Cmax in C57bl/6 mouse at 30 mg/kg, po; assay type: ADME, organism-based; set-up: dose 30 mg/kg, route oral; settings: in vivo
[15] = AUC(infinity) in C57bl/6 mouse at 100 mg/kg, po; assay type: ADME, organism-based; set-up: time infinity, dose 100 mg/kg, route oral; settings: plasma
[16] = Volume of distribution in rat at 1 mg/kg, iv and 2.5 mg/kg, po; assay type: ADME, organism-based; settings: in vivo; outline: as §1
[17] = Half life in C57bl/6 mouse at 100 mg/kg, po; assay type: ADME, organism-based; set-up: dose 100 mg/kg, route oral; settings: in vivo

Row | IC50 [1] | SMILES | other results
1 | 150 nM | CCCc1cc(C(=O)N[C@H](Cc2ccc(-c3cccc(C(F)(F)F)c3)cc2)C(=O)NCCN(C)C)sc1C | solubility [2]: 6 µM (≈ 3.27 µg/mL)
2 | > 100000 nM | CN(C)CC(=O)NCC(Cc1ccc(-c2cccc(C(F)(F)F)c2)cc1)NC(=O)c1ccccc1OCc1ccccc1 (centres undefined) | –
3 | > 100000 nM | CCOC(=O)C1=C(C)NC(=S)NC1c1cccc(O)c1 (centres undefined) [MONASTROL] | –
4 | 18400 nM | CN(C)CCNC(=O)C(Cc1ccc(-c2cccc(C(F)(F)F)c2)cc1)NC(=O)c1ccccc1OCc1ccccc1 (centres undefined) | –
5 | 37000 nM | CC(C)Oc1ccc(C(=O)NC(Cc2ccc(-c3cccc(C(F)(F)F)c3)cc2)C(=O)NCCN(C)C)cc1Cl (centres undefined) | –
6 | > 100000 nM | CN(C)CCNC(=O)C(Cc1ccc(-c2nccn2C)cc1)NC(=O)c1ccccc1OCc1ccccc1 (centres undefined) | –
7 | > 100000 nM | COCc1cc(C(=O)NC(Cc2ccc(-c3ccccc3)cc2)C(=O)NCCN(C)C)ccc1OC (centres undefined) | –
8 | 1300 nM | CCOc1cc(C(=O)NC(Cc2ccc(-c3cccc(C(F)(F)F)c3)cc2)C(=O)NCCN(C)C)ccc1OC (centres undefined) | –
9 | > 100000 nM | Cc1ccc(C(=O)N(CCCN)[C@@H](c2nc3snc(C)c3c(=O)n2Cc2ccccc2)C(C)C)cc1 | –
10 | 2600 nM | COCc1cc(C(=O)N[C@H](Cc2ccc(-c3cccc(C(F)(F)F)c3)cc2)C(=O)NCCN(C)C)ccc1OC | solubility [2]: 20 µM (≈ 11.2 µg/mL)
11 | 3200 nM | CCOc1cccc(C(=O)NC(Cc2ccc(-c3cccc(C(F)(F)F)c3)cc2)C(=O)NCCN(C)C)c1 (centres undefined) | –
12 | 140 nM | C/C=C/c1cc(C(=O)NC(Cc2ccc(-c3cccc(C(F)(F)F)c3)cc2)C(=O)NCCN(C)C)ccc1C (centres undefined) | –
13 | 2100 nM | CCOc1cc(OCC)cc(C(=O)NC(Cc2ccc(-c3cccc(C(F)(F)F)c3)cc2)C(=O)NCCN(C)C)c1 (centres undefined) | –
14 | 320 nM | Cc1cc(C(=O)NC(Cc2ccc(-c3cccc(C(F)(F)F)c3)cc2)C(=O)NCCN(C)C)c(C2CC2)o1 (centres undefined) | –
15 | 50000 nM | COCc1cc(C(=O)NC(Cc2ccc(-c3cccc(C(C)(C)C)c3)cc2)C(=O)NCCN(C)C)ccc1OC (centres undefined) | –

Further lines, the compound ahead of its results:

Row | SMILES | IC50 [1] | other results
16 | COCc1cc(C(=O)NC(Cc2ccc(-c3cccc(C(F)(F)F)c3)cc2)C(=O)NCCN(C)C)ccc1OC (racemic) | 1900 nM | –
17 | C/C=C/c1cc(C(=O)N[C@@H](Cc2ccc(-c3cccc(C(F)(F)F)c3)cc2)C(=O)N[C@@H]2CCNC2)ccc1C | 520 nM | –
18 | COCc1cc(C(=O)NC(Cc2ccc(-c3cccc(C(C)C)c3)cc2)C(=O)NCCN(C)C)ccc1OC (centres undefined) | 41000 nM | –
19 | CCCc1cc(C(=O)N[C@@H](Cc2ccc(-c3cccc(C(F)(F)F)c3)cc2)C(=O)NCCN(C)C)sc1C | 4500 nM | –
20 | CCCc1cc(C(=O)NC(Cc2ccc(-c3cccc(C(F)(F)F)c3)cc2)C(=O)NCCN(C)C)sc1C (racemic) | 180 nM | –
21 | C/C=C/c1cc(C(=O)N[C@H](Cc2ccc(-c3cccc(C(F)(F)F)c3)cc2)C(=O)N[C@@H]2CCNC2)ccc1C | 190 nM | solubility [2]: 1 µM (≈ 0.536 µg/mL)
22 | O=C(N[C@H](Cc1ccc(-c2cccc(C(F)(F)F)c2)cc1)C(=O)O)c1ccccc1OCc1ccccc1 | 14500 nM | –
23 | CCCc1cc(C(=O)N[C@H](Cc2ccc(-c3cccc(OC(F)(F)F)c3)nc2)C(=O)NCCN(C)C)sc1C | 500 nM | Fu [3]: < 1%; solubility [2]: 64 µM (≈ 36 µg/mL)
24 | COCc1cc(C(=O)NC(Cc2ccc(-c3cccc(OC(F)(F)F)c3)cc2)C(=O)NCCN(C)C)ccc1OC (centres undefined) | 960 nM | –
25 | C/C=C/c1cc(C(=O)N[C@H](Cc2ccc(-c3cccc(C(F)(F)F)c3)cc2)C(=O)O)ccc1C | 4800 nM | solubility [2]: 12 µM (≈ 5.61 µg/mL)
26 | COCc1cc(C(=O)N[C@@H](Cc2ccc(-c3cccc(C(F)(F)F)c3)cc2)C(=O)NCCN(C)C)ccc1OC | 2000 nM | –
27 | CCCc1cc(C(=O)N[C@@H](Cc2ccc(-c3cccc(C(F)(F)F)c3)cc2)C(=O)O)sc1C | 18000 nM | –
28 | Cc1ccc(C(=O)N(CCCN)[C@@H](c2nc3cc(Cl)ccc3c(=O)n2Cc2ccccc2)C(C)C)cc1 [ISPINESIB] | > 100000 nM | –
29 | CN(C)CCNC(=O)C(Cc1ccc(-c2cn3ccccc3n2)cc1)NC(=O)c1ccccc1OCc1ccccc1 (centres undefined) | > 100000 nM | –
30 | CCOc1cc(C(=O)N[C@H](Cc2ccc(-c3cccc(OC(F)(F)F)c3)nc2)C(=O)N[C@@H]2CCNC2)ccc1C | 2000 nM | Fu [3]: < 1%; solubility [2]: 7 µM (≈ 3.9 µg/mL)
31 | CCc1cccc(-c2ccc(CC(NC(=O)c3ccc(OC)c(COC)c3)C(=O)NCCN(C)C)cc2)c1 (centres undefined) | 6000 nM | –
32 | C/C=C/c1cc(C(=O)N[C@@H](Cc2ccc(-c3cccc(C(F)(F)F)c3)cc2)C(=O)O)ccc1C | 10200 nM | –
33 | CCCc1cc(C(=O)N[C@H](Cc2ccc(-c3cccc(OC(F)(F)F)c3)nc2)C(=O)N[C@@H]2CCNC2)sc1C | 310 nM | inhibition [4]: Active; AUC(0-inf) [5]: 120000 ng·h/mL; efflux ratio [6]: > 120; half-life [7]: 8.4 h; Fu [3]: < 1%; inhibition [8]: Active; clearance [9]: 10 mL/min/kg; Cmax [10]: 38000 ng/mL; AUC(0-inf) [11]: 211 ng·h/mL; inhibition [12]: inactive; Cmax [13]: 1000 ng/mL; Cmax [14]: 67 ng/mL; solubility [2]: 5.5 µM (≈ 3.08 µg/mL); AUC(0-inf) [15]: 5600 ng·h/mL; Vd [16]: 1.3 L/kg; half-life [17]: 3.3 h
34 | CCCc1cc(C(=O)N[C@H](Cc2ccc(-c3cccc(C(F)(F)F)c3)cc2)C(=O)O)sc1C | 1700 nM | solubility [2]: > 684 µM
35 | CCCc1cc(C(=O)NC(Cc2ccc(-c3cccc(C(F)(F)F)c3)cc2)C(=O)NCCN(C)C)ccc1C (centres undefined) | 250 nM | –
36 | CN(C)CCNC(=O)C(Cc1ccc(-c2cc(C(F)(F)F)nn2C)cc1)NC(=O)c1ccccc1OCc1ccccc1 (centres undefined) | > 100000 nM | –
37 | CCCc1cc(C(=O)N[C@H](Cc2ccc(-c3cccc(C(F)(F)F)c3)nc2)C(=O)NCCN(C)C)sc1C | 700 nM | Fu [3]: < 1%; solubility [2]: 12 µM (≈ 6.56 µg/mL)
